# Assay outcomes deposited in PubChem BioAssay by several laboratories.
# TbHK1 inh – blocks Trypanosoma brucei hexokinase 1 activity; 0.11% of 220,000 active; inhibition, % at 10 µM; AID 1430; recombinant TbHK1, G6PDH-coupled NADH A340;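 active = inhibition of 50% or more in the single-dose primary screen; inactive = inhibition below 50%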
# Hck-Nef inh – human Hck-Nef kinase inhibition; 0.68% of 220,000 active; inhibition, % at 20 µM; P08631; Recombinant Hck-YEEI plus Nef, Z-Lyte FRET kinase assay;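 active = Hck-Nef kinase inhibition above about 50%, limit read from the data; inactive = inhibition below that limit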;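 also: 0% = DMSO with Hck plus Nef and 100% = Hck alone without Nef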
# 14-3-3 Bad PPI – disrupts binding of bovine 14-3-3 zeta to phospho-Bad peptide. P63103. TR-FRET 14-3-3zeta/Dy647-pBad peptide displacement, 1 h. inhibition, % at 21.7 µM. 0.71% of 220,000 active. AID 781;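 active = inhibition above about 70%, limit read from the data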;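 also: 0% = full 14-3-3 plus peptide FRET controls and 100% = background without 14-3-3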
# Mdm2 ligase inh – inhibitors of human Mdm2 E3 ubiquitin ligase | Q00987 | cell-based MDM2 ubiquitination luciferase reporter, 2 h; 0 = plate control, 100 = twice control, blank-subtracted | signal enhancement, % at 5 µM | 0.11% of 210,000 active | AID 1230;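 active = signal enhancement of 30% or more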;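 also: luminescence tracks abundance of the self-degrading MDM2-luciferase fusion protein; higher signal means inhibition of MDM2 E3 ligase activity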
# Target sequence (Q00987 whole entry, looked up, the tested form may be a part): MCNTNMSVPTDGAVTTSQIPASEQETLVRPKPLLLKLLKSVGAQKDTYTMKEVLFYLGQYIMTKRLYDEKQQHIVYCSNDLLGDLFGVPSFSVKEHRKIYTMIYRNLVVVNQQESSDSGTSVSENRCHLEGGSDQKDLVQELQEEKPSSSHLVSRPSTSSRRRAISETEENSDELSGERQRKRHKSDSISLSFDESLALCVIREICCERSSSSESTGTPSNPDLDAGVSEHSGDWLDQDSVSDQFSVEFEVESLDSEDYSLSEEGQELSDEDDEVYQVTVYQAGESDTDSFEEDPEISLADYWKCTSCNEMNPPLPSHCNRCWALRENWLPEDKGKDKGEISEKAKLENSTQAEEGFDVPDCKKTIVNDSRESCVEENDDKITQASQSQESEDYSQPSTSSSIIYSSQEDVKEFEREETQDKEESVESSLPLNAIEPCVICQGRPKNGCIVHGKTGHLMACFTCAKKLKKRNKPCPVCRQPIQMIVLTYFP
#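 Material: Stable MDM2–luciferase fusion reporter cells | Amount: 2000 cells seeded into each well | Dosing: One concentration, 5 µM, with 0.2% DMSO | Incubation: 4 h cell settling then 2 h compound exposure, 37 °C | Measured by: Luciferase luminescence | Read-out basis: % enhancement relative to plate controls after blank subtraction | Benchmarks: Control and blank well means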
# Wee1 stabilizer – inhibitors of human Wee1 degradation | P30291 | HeLa Luc-Wee1K328M stability, luciferase luminescence; 100% = proteasome inhibitor MG132 effect | reporter increase, % at 5 µM | 1.2% of 220,000 active;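 active = activation above the mean of all tested compounds plus 3 SD, set per screening run, cut at about 8.8% in these data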;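 also: cells exposed to compound for 20 h before luminescence read; 0% = DMSO alone and 100% = MG132 at 30 µM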
# Numbers without * were called inactive; x = not tested or not shown; ! = not confirmed by another sample; [ ] = dose if it differs, or a comment. Compounds with a hit are over-represented: about 2.7% of the library has one in this group of screens.
SMILES,TbHK1 inh,Hck-Nef inh,14-3-3 Bad PPI,Mdm2 ligase inh,Wee1 stabilizer
CCOC(=O)c1sc(=S)n(-c2ccccc2)c1N(C(C)=O)C(C)=O,-12.5,21.5,41.4,30.6*,4.3
CCOC(=O)c1ccc(NC(=O)Nc2ncc(Cl)cc2Cl)cc1,-11.7,23.3,6.7,x,1.1
CC1(C)NC(=O)N(CCOc2ccc([N+](=O)[O-])cc2)C1=O,-11.1,3.8,-1.6,-14.4,9.6*
CCOC(=O)c1nn(-c2ccc(F)cc2)c2nc(CC(C)C)c(C#N)c(=O)n12,1.9,6.0,4.9,34.9*,2.6
O=C(O)c1ccccc1C(=O)NCC(O)COc1ccc(Cl)cc1 (stereo not given),-14.6,8.2,1.3,1.7,-2.7
Nc1nc(Nc2ccccc2F)nc(N2CCOCC2)c1[N+](=O)[O-],-34.7,14.5,6.4,-91.0,8.9*
S=C(c1ccc(-c2ccc(Cl)cc2Cl)o1)N1CCCC1,-12.4,-6.2,-3.4,-8.7,-0.8
Cc1cc(-c2n[nH]c(=S)n2CC(C)C)cs1,-3.3,4.9,-8.5,-18.3,10.6*
COc1cc2c(ccc3cc(OC)c(OC)c(O)c32)cc1O,0.5,67.4*,77.7*,-23.3,x
CC1CCN(S(=O)(=O)c2cc(C(=O)N3CCN(c4ncccn4)CC3)ccc2Br)CC1,34.4,0.2,-1.6,-7.8,1.0
Cc1ccccc1N1CCN(C(=O)c2ccccc2NC(=O)c2ccccc2C(=O)O)CC1,-1.7,18.8,-2.5,5.7,0.5
Fc1ccc(COc2ccc(Br)cc2CNCc2ccncc2)cc1,5.7,3.2,83.8*,-3.4,-1.3
Cc1noc(C)c1S(=O)(=O)Nc1ccc(C(=O)NC2CCCCC2C)cc1 (stereo not given),5.3,-0.2,85.1*,-3.6,-0.7
CC(C)OC(=O)Nc1ccc2c(c1)N(C(=O)N1CCN(C)CC1)c1ccccc1CC2,-8.9,6.9,23.3,-17.4,10.6*
Cc1ccc(-c2nnn(CC(=O)Nc3nnc(C(C)C)s3)n2)cc1,-8.9,22.2,-1.3,-2.8,-4.9
Fc1ccccc1COc1ccc(Br)cc1CNCc1ccncc1,0.5,4.5,80.0*,-6.2,-2.9
O=C(CCCCCn1c(=O)[nH]c2ccsc2c1=O)N1CCCCC1,-6.4,0.7,1.1,1.4,-2.1
CCN1C(=O)N/C(=C/c2ccc(C)o2)C1=O,-27.3,4.5,-3.8,0.3,4.3
CCC(C)(C(=O)NC1CCCC1)N(C(=O)c1cnccn1)c1c(C)n(C)n(-c2ccccc2)c1=O (stereo not given),1.2,0.2,-1.2,-5.8,-1.7
Cc1c(NC(=S)NC(=O)C2CCCCC2)c(=O)n(-c2ccccc2)n1C,-1.8,2.5,3.5,-7.9,4.0
COc1ccc(C(=O)c2c[nH]c3ccccc23)cc1,-23.1,-1.0,-3.5,-6.6,4.7
CC(C)CC(NC(=O)CCl)c1ccccc1 (stereo not given),-1.8,5.2,-8.4,9.3,-0.7
CC1=C(C)/C(=N\OS(=O)(=O)c2ccccc2)C=CC1=O,-1.8,2.1,11.2,-6.4,1.2
COCCN(C(=O)Cc1cccs1)c1nnc(-c2ccncc2)s1,-7.3,1.5,82.1*,-1.0,-2.0
CC(=O)N1N=C(c2ccc(C)o2)CC1c1ccc(Br)cc1 (stereo not given),-2.4,1.0,-10.9,-14.5,4.8
SMILES,TbHK1 inh,Hck-Nef inh,14-3-3 Bad PPI,Mdm2 ligase inh,Wee1 stabilizer
Brc1ccc(CSc2nnc(-c3cccnc3)o2)cc1,1.3,51.1*,-2.9,-21.6,6.5
O=c1c2ccccc2[nH]c2ccccc12,-3.1,144.1*,-13.7,-1.2,4.2
O=C(NNC(=O)C1CCCO1)c1ccc(F)cc1 (stereo not given),4.7,2.0,-9.2,-0.2,-4.0
COc1ccc(C)cc1NC(=O)C(OC(=O)CNC(=O)c1cc(C)cc(C)c1)c1ccccc1 (stereo not given),-0.7,0.5,0.5,67.2*,1.7
CCOC(=O)C1=NOC(CNc2ncc(C(F)(F)F)cc2Cl)C1 (stereo not given),3.6,2.3,-11.5,-12.3,3.1
Cc1ccc(S(=O)(=O)NCc2ccc(C(=O)NCCN(Cc3ccccc3)C(C)C)cc2)cc1,-0.7,16.7,-11.9,-28.4,0.3
CCCc1c(C)[nH]c2ccc(NC(C)=O)cc2c1=O,-19.5,0.3,11.1,-7.4,8.9*
O=C(NC(=S)Nc1ccc(CN2CCOCC2)cc1)c1cc2ccccc2o1,-6.7,17.6,-2.8,-10.6,2.1
COC(=O)c1c[nH]n2c(=O)cc(CCl)nc12,-13.2,-0.1,x,-14.9,-1.9
COc1ccc(CN=C2NC(=O)CC(C(=O)Nc3ccc(F)cc3)S2)cc1 (stereo not given),-0.4,2.1,86.3*[fluorescence artefact?],-10.1,-0.3
Cc1cc(=O)oc2cc(NS(=O)(=O)c3ccccc3)ccc12,-55.6,113.8*,13.4,-23.5,-1.0
c1ccc2sc(-c3ccc4c(c3)OCO4)nc2c1,33.8,1.9,24.0,-73.5,14.3*
Cc1cc(OCCCCN2C(=O)NC(C)(C)C2=O)ccc1[N+](=O)[O-],-8.3,-1.7,-3.3,-10.2,1.5
O=C(N=C1N=C2C=CC(Br)=CN2Cc2ccccc21)c1ccc([N+](=O)[O-])cc1[N+](=O)[O-],-9.9,9.7,-0.5,-18.6,10.5*
CCCNc1cc(=S)nc(N)[nH]1,-4.1,-28.6,-8.4,-8.7,6.4
CC(=O)C1=C(O)C(=O)N(c2cccnc2)C1c1ccc(Cl)cc1 (stereo not given),-13.2,-3.5,82.7*,-15.0,3.8
Cc1ccc(/C=C/C(=O)Nc2ccc([N+](=O)[O-])cc2)o1,-16.9,0.1,6.7,-58.5,0.3
Cn1nnnc1SCC1=C(C(=O)O)N2C(=O)[C@@H](NC(=O)[C@H](O)c3ccccc3)[C@H]2SC1,18.2,27.2,69.9,x,-3.7
NS(=O)(=O)c1ccc(NCc2ccccc2OCc2ccccc2F)cc1,-0.7,1.5,82.0*,0.3,-1.8
COC(=O)Cc1c(C)c2ccc(O)c(CN3CCCC(C)C3)c2oc1=O (stereo not given),-41.7,75.3*,x,-11.9,0.9
CCN(CC)C(=O)CSc1nnc(-c2ccccn2)n1-c1ccc(C)c(C)c1,-2.5,-0.4,-6.4,-24.5,-3.4
O=C(O)CC/C(=N/Nc1ncc(C(F)(F)F)cc1Cl)C(=O)O,-2.5,7.7,-6.4,-8.1,1.4
COC(=O)c1cc(C#N)c(N2CCN(C)CC2)nc1C,-4.6,13.4,-4.1,-11.4,-1.0
CCN(CC(=O)Nc1ccc(N2CCOCC2)cc1)Cc1nc2ccccc2c(=O)[nH]1,-1.2,1.8,16.2,38.8*,-3.1
